{
  "source": "paper PMC5147053",
  "about": "(Drugs in Context, 2016)",
  "key": {"[1]": {"assay": "Safety assessment: treatment-emergent adverse events", "type": "in vivo, human", "in_short": "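Patients with advanced or metastatic cancer took single 150 mg oral doses of the test compound in a 3-period crossover: high-shear wet granulation, roller-compaction dry-milled and slurry-milled formulations, with washouts of 48 h to 5 days. Safety monitoring covered AEs, SAEs, physical exams, vital signs, lab tests and concomitant medications. TEAEs were graded by CTCAE v3.0 for all patients dosed at least once.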"}, "[2]": {"settings": "oral; cited from earlier work"}, "[3]": {"settings": "single 150 mg dose, N=14, regardless of causality"}},
  "data": [
    {"smiles": "Cc1cccc(-c2nn3c(c2-c2ccnc4ccc(C(N)=O)cc24)CCC3)n1", "note": "[Galunisertib]", "values": [
      {"measurement": "SAEs or deaths during the study", "setting": "[1]; 14 patients, any formulation", "value": "no SAEs or deaths"},
      {"measurement": "Study discontinuations due to TEAEs", "setting": "[1]; 14 patients, any formulation", "value": "no study discontinuations"},
      {"measurement": "TEAEs determined to be related to galunisertib by the investigator", "setting": "[1]; 14 patients, any formulation", "value": "None"},
      {"measurement": "Number of patients reporting TEAEs regardless of causality", "setting": "[1]; of 14 patients, any formulation, single 150 mg doses", "value": "Five"},
      {"measurement": "Number of patients with TEAE Convulsion (Grade 1)", "setting": "[1]; [3]", "value": 1},
      {"measurement": "Number of patients with TEAE Dizziness (Grade 1)", "setting": "[1]; [3]", "value": 1},
      {"measurement": "Number of patients with TEAE Hyperglycemia (Grade 1)", "setting": "[1]; [3]", "value": 1},
      {"measurement": "Number of patients with TEAE Lymphopenia (Grade 3)", "setting": "[1]; [3]", "value": 2},
      {"measurement": "Number of patients with TEAE Pyrexia (Grade 1)", "setting": "[1]; [3]", "value": 1},
      {"measurement": "Number of patients with TEAE Vulvovaginitis (Grade 1)", "setting": "[1]; [3]", "value": 1},
      {"measurement": "Mean terminal half-life", "setting": "[2]", "value": 8, "unit": "h"},
      {"measurement": "Time of peak plasma concentrations following administration", "setting": "[2]", "value": "0.5 to 2", "unit": "h"}
    ]}
  ]
}
